Measurements published in ChEMBL document CHEMBL4033757, “Efficient Divergent Synthesis of New Immunostimulant 4″-Modified α-Galactosylceramide Analogues” (ACS Med Chem Lett, 2017).
Active and inactive are the calls of the source.

Columns and labels:
iNKT = test: Immunostimulatory activity in human iNKT cells cocultured with HeLa CD1d cells assessed as induction of IFNgamma levels at 0.01 to 1 nM after 24 hrs by ELISA; assay type: functional, cell-based
Procedure, shortened: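 Human iNKT cells cocultured with HeLa cells expressing CD1d plus glycolipid at varying concentrations. After 24 h incubation, IFN-γ in the culture measured by ELISA.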

Mus musculus [1] = test: Immunostimulatory activity in C57BL/6 mouse assessed as induction of IL-4 levels in serum at 2.0 x 10^-4 […], ip measured after 4 hrs by ELISA; assay type: functional, organism-based
Procedure, shortened: (§1)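 C57BL/6 mice dosed intraperitoneally with 5 μg glycolipid per animal (stated as 2.0 × 10–4 […]). Serum collected and cytokines quantified by ELISA: IFN-γ at 16 h post-injection, IL-4 at 4 h post-injection.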

Mus musculus [2] = test: Immunostimulatory activity in C57BL/6 mouse assessed as induction of IFNgamma levels in serum at 2.0 x 10^-4 […], ip measured after 16 hrs by ELISA; assay type: functional, organism-based; procedure, shortened: as §1

Measured: Activity

CCCCCCCCCCCCCCCCCCCCCCCCCC(=O)N[C@@H](CO[C@H]1O[C@H](CO)[C@H](OC(=O)Nc2cccc3ccccc23)[C@H](O)[C@H]1O)[C@H](O)[C@H](O)CCCCCCCCCCCCCC
active: all assays above

C=C1[C@@H](CO)O[C@H](OC[C@H](NC(=O)CCCCCCCCCCCCCCCCCCCCCCCCC)[C@H](O)[C@H](O)CCCCCCCCCCCCCC)[C@H](O)[C@H]1O
active: all assays above

CCCCCCCCCCCCCCCCCCCCCCCCCC(=O)N[C@@H](CO[C@H]1O[C@H](CO)[C@@H](NC(=O)Nc2cccc3ccccc23)[C@H](O)[C@H]1O)[C@H](O)[C@H](O)CCCCCCCCCCCCCC
active: all assays above

CCCCCCCCCCCCCCCCCCCCCCCCCC(=O)N[C@@H](CO[C@H]1O[C@H](CO)[C@H](OC)[C@H](O)[C@H]1O)[C@H](O)[C@H](O)CCCCCCCCCCCCCC
active: all assays above

CCCCCCCCCCCCCCCCCCCCCCCCCC(=O)N[C@@H](CO[C@H]1O[C@H](CO)[C@H](OCc2ccc(Cl)cc2)[C@H](O)[C@H]1O)[C@H](O)[C@H](O)CCCCCCCCCCCCCC
active: all assays above

CCCCCCCCCCCCCCCCCCCCCCCCCC(=O)N[C@@H](CO[C@H]1O[C@H](CO)[C@H](O)[C@H](O)[C@H]1O)[C@H](O)[C@H](O)CCCCCCCCCCCCCC
active: all assays above
